{"source": "paper PMC5437736", "about": "(Molecular Therapy. Methods & Clinical Development, 2017)", "key": {"[1]": {"conditions": "read-out: EC50 of the hydroxyl radical scavenging reaction; cited from earlier work"}, "different cell lines": {"test_system": "different cell lines", "conditions": "high concentration (100 μM); cited from earlier work"}, "[2]": {"test_system": "mitochondrial membrane potential in HeLa 705 cells", "assay": "Mitochondrial membrane potential", "assay_type": "cell-based, human", "conditions": "5 μM peptide 24 hr, TMRE fluorescence, n = 3; for mitochondrial membrane potential (Δψm) with H2O2 (oxidative stress): H2O2 200 μM for 2 hr", "summary_of_the_method": "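HeLa 705 cells seeded 24 hr ahead and treated 24 hr with peptide. In the stress arm, a 2 hr H2O2 exposure preceded the 24 hr incubation at 37°C, 5% CO2. TMRE added at 400 nM final for 30 min in the dark, then PBS wash and 0.2% BSA in PBS. Read at ex 549/em 575 nm, as percent of untreated cells or untreated + H2O2. FCCP and H2O2 served as controls. Mean ± SD of three experiments; one-way ANOVA.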"}, "[3]": {"test_system": "mitochondrial superoxide in HeLa 705 cells", "assay": "Superoxide anion scavenging assay", "assay_type": "cell-based, human", "conditions": "5 μM, 24 hr, MitoSOX fluorescence, mean of three experiments", "summary_of_the_method": "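HeLa 705 cells seeded at 7 × 10³ per well, recovered 24 hr, then exposed to peptide for 24 hr. MitoSOX Red working solution in HBSS/Ca/Mg added for 10 min at 37°C, 5% CO2, in the dark. Cells washed with 0.2% BSA in PBS and read at ex 510/em 580 nm. Signal normalised to antimycin A-treated cells or to a reference peptide. Mean ± SD of three experiments.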"}, "HeLa 705 cells [4]": {"test_system": "HeLa 705 cells", "assay": "Fluorescence microscopy, cellular uptake and localization", "assay_type": "cell-based, human", "conditions": "carboxyfluorescein-labelled peptide 5 μM, 4 hr, 200 nM TMRE", "summary_of_the_method": "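HeLa 705 cells given carboxyfluorescein-labelled peptides for 4 hr; untreated cells got fresh medium in parallel. Mitochondria stained with 200 nM TMRE (20 min at 37°C per methods; added 30 min pre-imaging per legend) and nuclei with Hoechst 33342 (10 min). Inverted fluorescence microscope with 10×/40× dry and 63× oil objectives, held at 36 ± 1°C. Excitation/emission: Hoechst 346/497 nm, FAM 494/519 nm, TMRE 535/575 nm.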"}, "Dynamic light scattering": {"assay": "Dynamic light scattering", "assay_type": "physicochemical", "conditions": "MilliQ H2O or cell culture media, 5 μM", "summary_of_the_method": "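Test compound dissolved either in DMEM with 10% FBS or in MilliQ water adjusted to pH 7.4. Dynamic light scattering gave hydrodynamic mean diameter and zeta potential. Data plotted as size distribution by intensity.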"}, "HeLa 705 cells [5]": {"test_system": "HeLa 705 cells", "assay": "Subcellular uptake by spectrofluorometry after isolation of mitochondria", "assay_type": "cell-based, human", "conditions": "5 μM, 24 hr; for compartment of main accumulation: membranes, cytosol, mitochondria fractions", "summary_of_the_method": "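HeLa 705 cells grown in flasks for 24 hr, treated 24 hr with fluorescein-labelled peptide, then scraped at about 90% confluence. Reagent-based kit with differential centrifugation (700 × g 10 min, then 12,000 × g 15 min, 4°C) gave membrane, cytosol and mitochondrial fractions. Fluorescein read at […] and normalised to untreated cells. Mean ± SD of three experiments; one-way ANOVA.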"}, "[6]": {"assay": "Solubility in MilliQ water", "assay_type": "physicochemical", "conditions": "compared with unlabelled peptide"}, "cells": {"test_system": "cells", "conditions": "1-hr treatment with 1 mM of GSH; cited from earlier work"}, "HeLa 705 cells [7]": {"test_system": "HeLa 705 cells", "assay": "WST-1 cell proliferation/viability assay", "assay_type": "cell-based, human", "conditions": "20% DMSO in complete growth medium, 24 hr, positive control", "summary_of_the_method": "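Cells seeded at 7 × 10³ per well 24 hr ahead, then exposed 24 hr to peptide at several concentrations in complete medium. WST-1 added at 1:10 final dilution after 20 hr and incubated 4 hr. Plate shaken 1 min; formazan read at 450 nm against 650 nm reference. Controls: 20% DMSO (v/v) for 24 hr and H2O2 at two levels. Mean of at least three experiments with SD.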"}}, "note": "pEC50: −log10 of the molar value. Non-standard residues stand in square brackets, D forms with d. No end group written: not given here. Dmt = Cc1cc(O)cc(C)c1C[C@H](N)C(=O)O; Orn = NCCC[C@H](N)C(=O)O"}
{"compound": "Y(Me)ECG-NH2 (N-terminus assumed; SMILES COc1ccc(C[C@H](N)C(=O)N[C@@H](CCC(=O)O)C(=O)N[C@@H](CS)C(=O)NCC(N)=O)cc1) [UPF25]", "values": [{"measurement": "pEC50", "setting": "[1]", "value": "~7.52"}, {"measurement": "effect on viability of different cell lines", "setting": "different cell lines", "value": "did not affect the viability"}, {"measurement": "mitochondrial membrane potential (Δψm) without H2O2", "setting": "[2]", "value": "decreased"}, {"measurement": "mitochondrial membrane potential (Δψm) with H2O2 (oxidative stress)", "setting": "[2]", "value": "partially rescue"}]}
{"compound": "[dR][Dmt][Orn]FY(Me)ECG-NH2 (N-terminus assumed; SMILES COc1ccc(C[C@H](NC(=O)[C@H](Cc2ccccc2)NC(=O)[C@H](CCCN)NC(=O)[C@H](Cc2c(C)cc(O)cc2C)NC(=O)[C@H](N)CCCNC(=N)N)C(=O)N[C@@H](CCC(=O)O)C(=O)N[C@@H](CS)C(=O)NCC(N)=O)cc1) [mtgCPP]", "values": [{"measurement": "improvement of superoxide anion scavenging ability compared with UPF25", "setting": "[3]", "value": 3, "unit": "fold"}, {"measurement": "improvement of superoxide anion scavenging ability compared with mtCPP1", "setting": "[3]", "value": 2, "unit": "fold"}, {"measurement": "mitochondrial localization (merge with TMRE)", "setting": "HeLa 705 cells [4]", "value": "partially targets the mitochondria"}, {"measurement": "aggregation (from DLS size)", "setting": "Dynamic light scattering", "value": "forming aggregates"}, {"measurement": "mitochondrial membrane potential (Δψm) with H2O2 (oxidative stress)", "setting": "[2]", "value": "close to the healthy situation"}]}
{"compound": "FAM-D-Arg-Dmt-Orn-Phe-NH2 [FAM-mtCPP1]", "values": [{"measurement": "increase in cytosol fraction between FAM-UPF25 and FAM-mtCPP1", "setting": "HeLa 705 cells [5]; carboxyfluorescein F.I., direction not given", "value": 2, "unit": "fold"}, {"measurement": "effect of the carboxyfluorescein moiety on solubility", "setting": "[6]", "value": "did not decrease the solubility"}]}
{"compound": "glutathione [GSH]", "values": [{"measurement": "uptake of GSH in cells", "setting": "cells", "value": "≈ 1.5 μM"}]}
{"compound": "FAM-Tyr(Me)-Glu-Cys-Gly-NH2 [FAM-UPF25]", "values": [{"measurement": "compartment of main accumulation", "setting": "HeLa 705 cells [5]", "value": "mainly accumulates in membranes"}, {"measurement": "effect of the carboxyfluorescein moiety on solubility", "setting": "[6]", "value": "slightly decreased"}]}
{"compound": "C[S+](C)[O-]", "note": "[DMSO]", "values": [{"measurement": "cell viability", "setting": "HeLa 705 cells [7]", "value": "approximately 20%"}]}
{"compound": "FAM-D-Arg-Dmt-Orn-Phe-Tyr(Me)-Glu-Cys-Gly-NH2 [FAM-mtgCPP]", "values": [{"measurement": "presence in membranes fraction", "setting": "HeLa 705 cells [5]; carboxyfluorescein F.I.", "value": "same extent as FAM-mtCPP1"}, {"measurement": "compartment of main accumulation", "setting": "HeLa 705 cells [5]", "value": "mainly accumulated in the mitochondria"}, {"measurement": "effect of the carboxyfluorescein moiety on solubility", "setting": "[6]", "value": "did not decrease the solubility"}]}
